Results: ChEMBL document CHEMBL1155932, “False positives in a reporter gene assay: identification and synthesis of substituted N-pyridin-2-ylbenzamides as competitive inhibitors of firefly luciferase” (J Med Chem, 2008)

T1: Luciferin 4-monooxygenase (Luciola lateralis, UniProt Q01158)
T1 sequence (Q01158 whole entry): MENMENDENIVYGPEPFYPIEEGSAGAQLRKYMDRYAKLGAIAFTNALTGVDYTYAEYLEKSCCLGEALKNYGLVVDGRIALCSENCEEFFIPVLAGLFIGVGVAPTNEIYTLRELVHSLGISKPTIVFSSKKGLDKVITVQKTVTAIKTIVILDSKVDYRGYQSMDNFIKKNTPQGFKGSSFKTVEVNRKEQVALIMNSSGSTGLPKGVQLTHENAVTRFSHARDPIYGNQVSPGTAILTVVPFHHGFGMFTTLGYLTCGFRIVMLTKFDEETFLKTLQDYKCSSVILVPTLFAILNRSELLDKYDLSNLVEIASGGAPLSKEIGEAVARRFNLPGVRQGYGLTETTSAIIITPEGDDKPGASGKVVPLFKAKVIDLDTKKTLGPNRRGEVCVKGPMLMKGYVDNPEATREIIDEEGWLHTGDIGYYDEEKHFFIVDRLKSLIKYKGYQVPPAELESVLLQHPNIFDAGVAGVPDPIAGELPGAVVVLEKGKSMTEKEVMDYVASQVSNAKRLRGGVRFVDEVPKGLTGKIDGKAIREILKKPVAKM

T2: Luciferin 4-monooxygenase (Luciola lateralis) (UniProt Q01158)
T2 sequence (whole entry): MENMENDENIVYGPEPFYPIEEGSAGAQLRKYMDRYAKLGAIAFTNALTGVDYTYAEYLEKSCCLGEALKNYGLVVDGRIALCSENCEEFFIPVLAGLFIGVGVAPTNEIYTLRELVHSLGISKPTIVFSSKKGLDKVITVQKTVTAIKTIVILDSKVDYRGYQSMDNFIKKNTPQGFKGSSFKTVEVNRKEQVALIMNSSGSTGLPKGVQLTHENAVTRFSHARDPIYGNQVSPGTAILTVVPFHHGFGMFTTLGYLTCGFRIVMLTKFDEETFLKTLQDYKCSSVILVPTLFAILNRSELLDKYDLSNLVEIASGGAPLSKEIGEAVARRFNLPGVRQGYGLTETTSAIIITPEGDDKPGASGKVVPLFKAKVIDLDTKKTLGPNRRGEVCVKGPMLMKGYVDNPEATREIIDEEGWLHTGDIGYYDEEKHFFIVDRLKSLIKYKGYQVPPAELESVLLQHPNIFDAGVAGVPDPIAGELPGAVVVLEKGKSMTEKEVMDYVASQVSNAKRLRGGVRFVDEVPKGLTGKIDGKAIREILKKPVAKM


target: T1, Luciferin 4-monooxygenase; test: Inhibition of firefly luciferase activity; parameters: species or system Aquatica lateralis; conditions: not given
Outline: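 Firefly luciferase (32 pM) in glycine-Tris buffer with EDTA and MgSO4, pH 7.8; substrates 50 µM D-luciferin and 90 µM ATP in glycine-Tris/MgSO4/EDTA/0.1% BSA/azide buffer, pH 7.8. Inhibitor tested at 11 concentrations; 30 min dark incubation, room temperature; luminescence counted. Nonspecific activity defined with 100 µM reference inhibitor. IC50 ± SEM from three experiments in duplicate.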

| Molecule | IC50 [nM] |
| --- | --- |
| O=C(Nc1ccc(-c2ccccc2)cn1)c1cccc(Cl)c1 | 160 |
| COc1ccc(-c2ccc(NC(=O)c3ccccc3)nc2)cc1 | 310 |
| O=C(Nc1ccc(-c2ccccc2)cn1)c1ccccc1 | 69 |
| COc1ccc(C(=O)Nc2ccc(C)cn2)c(OC)c1 | 610 |
| Nc1ccc(C(=O)Nc2ccc(-c3ccccc3)cn2)cc1 | 1200 |
| O=C(Nc1ccc(-c2ccccc2)cn1)C1CCCCC1 | 2400 |

Continued, values first:

| IC50 [nM] | Molecule |
| --- | --- |
| 6400 | Cc1ccc(NC(=O)c2ccccc2)nc1 |
| 560 | O=C(Nc1ccc(-c2ccc(Cl)cc2)cn1)c1ccccc1 |
| 1700 | O=C(Nc1ccc2ccccc2n1)c1ccccc1 |

substrate: O=C(Nc1ccc2ccccc2n1)c1ccccc1; conditions: Aquatica lateralis; 0.1 uM

| Molecule | Km [µM] | Vmax [%] |
| --- | --- | --- |
| Luciferin 4-monooxygenase (Luciola lateralis), Q01158 (protein) MENMENDENIVYGPEPFYPIEEGSAGAQLRKYMDRYAKLGAIAFTNALTGVDYTYAEYLEKSCCLGEALKNYGLVVDGRIALCSENCEEFFIPVLAGLFIGVGVAPTNEIYTLRELVHSLGISKPTIVFSSKKGLDKVITVQKTVTAIKTIVILDSKVDYRGYQSMDNFIKKNTPQGFKGSSFKTVEVNRKEQVALIMNSSGSTGLPKGVQLTHENAVTRFSHARDPIYGNQVSPGTAILTVVPFHHGFGMFTTLGYLTCGFRIVMLTKFDEETFLKTLQDYKCSSVILVPTLFAILNRSELLDKYDLSNLVEIASGGAPLSKEIGEAVARRFNLPGVRQGYGLTETTSAIIITPEGDDKPGASGKVVPLFKAKVIDLDTKKTLGPNRRGEVCVKGPMLMKGYVDNPEATREIIDEEGWLHTGDIGYYDEEKHFFIVDRLKSLIKYKGYQVPPAELESVLLQHPNIFDAGVAGVPDPIAGELPGAVVVLEKGKSMTEKEVMDYVASQVSNAKRLRGGVRFVDEVPKGLTGKIDGKAIREILKKPVAKM | 16 | 96 |

target: T2, Luciferin 4-monooxygenase (Luciola lateralis); test: Inhibition of firefly luciferase activity at 10 uM; conditions: Aquatica lateralis
Outline: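 Single 10 µM inhibitor concentration against 32 pM firefly luciferase with 50 µM D-luciferin and 90 µM ATP, pH 7.8 glycine-Tris buffers containing MgSO4 and EDTA. 30 min incubation in the dark at room temperature, then luminescence read. Percent inhibition from n = 2 experiments in duplicate.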

| Molecule | inhibition [%] |
| --- | --- |
| CC(C)Oc1ccc(-c2ccc(NC(=O)c3ccccc3)nc2)cc1 | 38 |
| O=C(Nc1ccc(-c2ccc(Cl)c(Cl)c2)cn1)c1ccccc1 | 4 |
| O=C(Nc1ccc(-c2ccccc2)cn1)c1ccc(Cl)cc1 | 0 |
| O=C(Nc1ccccc1)Nc1ccc(-c2ccccc2)cn1 | 20 |
| Cc1ccc(C(=O)Nc2ccc(-c3ccccc3)cn2)cc1 | 18 |
| CN(C)c1ccc(-c2ccc(NC(=O)c3ccccc3)nc2)cc1 | 14 |
| c1ccc(CNc2ccc(-c3ccccc3)cn2)cc1 | 20 |
| COc1ccc(C(=O)Nc2ccc(-c3ccccc3)cn2)c(OC)c1 | 26 |
| O=C(Nc1ccc(-c2cccc(Cl)c2)cn1)c1ccccc1 | 38 |
| CCCC(=O)Nc1ccc(-c2ccccc2)cn1 | 22 |
| O=C(Nc1cccc(-c2ccccc2)n1)c1ccccc1 | 30 |
| O=C(Nc1ccc(-c2ccccc2)cn1)Oc1ccccc1 | 0 |
| COc1ccc(C(=O)Nc2ccc(-c3ccccc3)cn2)cc1 | 28 |

Results, then the molecule that gave them:

| inhibition [%] | Molecule |
| --- | --- |
| 13 | O=C(Nc1ccc(-c2ccccc2)cn1)c1ccc(Cl)c(Cl)c1 |
| 27 | O=C(Nc1ccccn1)c1ccccc1 |
| 35 | CN(C)c1ccc(C(=O)Nc2ccc(-c3ccccc3)cn2)cc1 |
| 39 | O=C(Nc1ccc(-c2ccc(C(F)(F)F)cc2)cn1)c1ccccc1 |
| 12 | CC(C)Oc1ccc(C(=O)Nc2ccc(-c3ccccc3)cn2)cc1 |
| 49 | CC(C)(C)c1ccc(-c2ccc(NC(=O)c3ccccc3)nc2)cc1 |
| 51 | Cc1ccc(-c2ccc(NC(=O)c3ccccc3)nc2)cc1 |

substrate: O=C(Nc1ccc2ccccc2n1)c1ccccc1; conditions: Aquatica lateralis; 1 uM

| Molecule | Km [µM] | Vmax [%] |
| --- | --- | --- |
| Luciferin 4-monooxygenase (Luciola lateralis), Q01158 (protein) MENMENDENIVYGPEPFYPIEEGSAGAQLRKYMDRYAKLGAIAFTNALTGVDYTYAEYLEKSCCLGEALKNYGLVVDGRIALCSENCEEFFIPVLAGLFIGVGVAPTNEIYTLRELVHSLGISKPTIVFSSKKGLDKVITVQKTVTAIKTIVILDSKVDYRGYQSMDNFIKKNTPQGFKGSSFKTVEVNRKEQVALIMNSSGSTGLPKGVQLTHENAVTRFSHARDPIYGNQVSPGTAILTVVPFHHGFGMFTTLGYLTCGFRIVMLTKFDEETFLKTLQDYKCSSVILVPTLFAILNRSELLDKYDLSNLVEIASGGAPLSKEIGEAVARRFNLPGVRQGYGLTETTSAIIITPEGDDKPGASGKVVPLFKAKVIDLDTKKTLGPNRRGEVCVKGPMLMKGYVDNPEATREIIDEEGWLHTGDIGYYDEEKHFFIVDRLKSLIKYKGYQVPPAELESVLLQHPNIFDAGVAGVPDPIAGELPGAVVVLEKGKSMTEKEVMDYVASQVSNAKRLRGGVRFVDEVPKGLTGKIDGKAIREILKKPVAKM | 53 | 95 |

substrate: O=C(Nc1ccc2ccccc2n1)c1ccccc1; conditions: Aquatica lateralis; 1 uM; remark: another data set of the same source

| Molecule | Km [µM] | Vmax [%] |
| --- | --- | --- |
| Luciferin 4-monooxygenase (Luciola lateralis), Q01158 (protein) MENMENDENIVYGPEPFYPIEEGSAGAQLRKYMDRYAKLGAIAFTNALTGVDYTYAEYLEKSCCLGEALKNYGLVVDGRIALCSENCEEFFIPVLAGLFIGVGVAPTNEIYTLRELVHSLGISKPTIVFSSKKGLDKVITVQKTVTAIKTIVILDSKVDYRGYQSMDNFIKKNTPQGFKGSSFKTVEVNRKEQVALIMNSSGSTGLPKGVQLTHENAVTRFSHARDPIYGNQVSPGTAILTVVPFHHGFGMFTTLGYLTCGFRIVMLTKFDEETFLKTLQDYKCSSVILVPTLFAILNRSELLDKYDLSNLVEIASGGAPLSKEIGEAVARRFNLPGVRQGYGLTETTSAIIITPEGDDKPGASGKVVPLFKAKVIDLDTKKTLGPNRRGEVCVKGPMLMKGYVDNPEATREIIDEEGWLHTGDIGYYDEEKHFFIVDRLKSLIKYKGYQVPPAELESVLLQHPNIFDAGVAGVPDPIAGELPGAVVVLEKGKSMTEKEVMDYVASQVSNAKRLRGGVRFVDEVPKGLTGKIDGKAIREILKKPVAKM | 3.8 | 56 |
